Source: ChEMBL document CHEMBL4145448, “Broad activity of diphenyleneiodonium analogues against Mycobacterium tuberculosis, malaria parasites and bacterial pathogens” (Eur J Med Chem, 2018)

Assays:
[1] = Selectivity index, ratio of CC50 for human HepG2 cells in presence of 1% FBS to MIC for Acinetobacter baumannii ATCC 19606; type: toxicity; details: read-out: Selectivity Index
[2] = tested on: Escherichia coli; assay: Antibacterial activity against Escherichia coli N11281 after 18 hrs by broth microdilution method; type: functional; details: N11281, 18 h
Outline: (§1)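 Broth microdilution per CLSI in cation-adjusted Mueller-Hinton broth. 100 µL inoculum (~10^6 cfu/mL in CaMHB) mixed with 100 µL CaMHB containing compound, 0 to 128 µM. Incubated 18 h at 37 °C. MIC taken as the lowest concentration with no visible growth. Polymyxin B served as positive control. Isolates were stored at -80 °C in tryptone soy broth with 20% glycerol.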

[3] = tested on: Staphylococcus aureus; assay: Antibacterial activity against methicillin-resistant Staphylococcus aureus ATCC 43300 after 18 hrs by broth microdilution method; type: functional; details: ATCC 43300, 18 h; outline: as §1
[4] = Selectivity index, ratio of CC50 for human HepG2 cells in presence of 1% FBS to MIC for Escherichia coli N11281; type: toxicity; details: read-out: Selectivity Index
[5] = Selectivity index, ratio of CC50 for human HepG2 cells in presence of 1% FBS to MIC for Acinetobacter baumannii ATCC 17978 col10; type: toxicity; details: read-out: Selectivity Index
[6] = tested on: Pseudomonas aeruginosa; assay: Antibacterial activity against Pseudomonas aeruginosa ATCC 27853 after 18 hrs by broth microdilution method; type: functional; details: ATCC 27853, 18 h; outline: as §1
[7] = tested on: Acinetobacter baumannii; assay: Antibacterial activity against Acinetobacter baumannii ATCC 19606 col10 after 18 hrs by broth microdilution method; type: functional; details: ATCC 19606 = CIP 70.34 = JCM 6841 col10, 18 h; outline: as §1
[8] = tested on: Escherichia coli; assay: Antibacterial activity against Escherichia coli N4149 after 18 hrs by broth microdilution method; type: functional; details: N4149, 18 h; outline: as §1
[9] = Selectivity index, ratio of CC50 for human HepG2 cells in presence of 1% FBS to MIC for Klebsiella pneumoniae ATCC 13883; type: toxicity; details: read-out: Selectivity Index
[10] = tested on: Klebsiella pneumoniae; assay: Antibacterial activity against Klebsiella pneumoniae isolate 1 after 18 hrs by broth microdilution method; type: functional; details: isolate 1, 18 h; outline: as §1
[11] = tested on: Acinetobacter baumannii; assay: Antibacterial activity against Acinetobacter baumannii ATCC 17978 after 18 hrs by broth microdilution method; type: functional; details: ATCC 17978, 18 h; outline: as §1
[12] = Selectivity index, ratio of CC50 for human HepG2 cells in presence of 1% FBS to MIC for Pseudomonas aeruginosa ATCC 27853; type: toxicity; details: read-out: Selectivity Index
Outline: (§2)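 Selectivity index is CC50 (1% FBS) divided by MIC. […] They then got compound at 300 to 0.14 µM (3-fold steps) for 24 h at 37 °C, 5% CO2. Resazurin (10 µM, 2 h) was read at ex/em 560/590 in duplicate wells. For MIC, CLSI broth microdilution was run in CaMHB with ~10^6 cfu/mL inoculum and 0–128 µM compound.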

[13] = Selectivity index, ratio of CC50 for human HepG2 cells in presence of 1% FBS to MIC for Pseudomonas aeruginosa isolate M146201; type: toxicity; details: read-out: Selectivity Index; outline: as §2
[14] = Selectivity index, ratio of CC50 for human HepG2 cells in presence of 1% FBS to MIC for vancomycin-resistant Enterococcus faecium ATCC 700221; type: toxicity; details: read-out: Selectivity Index; outline: as §2
[15] = tested on: Acinetobacter baumannii; assay: Antibacterial activity against Acinetobacter baumannii isolate 246-01-C after 18 hrs by broth microdilution method; type: functional; outline: as §1
[16] = Selectivity index, ratio of CC50 for human HepG2 cells in presence of 1% FBS to MIC for Acinetobacter baumannii isolate 246-01-C; type: toxicity; details: read-out: Selectivity Index
[17] = Selectivity index, ratio of CC50 for human HepG2 cells in presence of 1% FBS to MIC for Acinetobacter baumannii ATCC 17978; type: toxicity; details: read-out: Selectivity Index
[18] = tested on: Staphylococcus aureus; assay: Antibacterial activity against vancomycin-resistant Staphylococcus aureus ATCC 700699 after 18 hrs by broth microdilution method; type: functional; details: ATCC 700699, 18 h; outline: as §1
[19] = tested on: Staphylococcus aureus; assay: Antibacterial activity against vancomycin-intermediate Staphylococcus aureus ATCC 700698 after 18 hrs by broth microdilution method; type: functional; details: ATCC 700698, 18 h; outline: as §1
[20] = tested on: Escherichia coli; assay: Antibacterial activity against Escherichia coli N2381 after 18 hrs by broth microdilution method; type: functional; details: N2381, 18 h; outline: as §1
[21] = tested on: Klebsiella pneumoniae; assay: Antibacterial activity against Klebsiella pneumoniae isolate 248-33-D after 18 hrs by broth microdilution method; type: functional; outline: as §1
[22] = Selectivity index, ratio of CC50 for human HepG2 cells in presence of 1% FBS to MIC for Pseudomonas aeruginosa isolate 19147nm; type: toxicity; details: read-out: Selectivity Index; outline: as §2
[23] = Selectivity index, ratio of CC50 for human HepG2 cells in presence of 1% FBS to MIC for Pseudomonas aeruginosa isolate 18878B klon 1; type: toxicity; details: read-out: Selectivity Index; outline: as §2
[24] = tested on: Enterococcus faecium; assay: Antibacterial activity against vancomycin-resistant Enterococcus faecium ATCC 700221 after 18 hrs by broth microdilution method; type: functional; details: ATCC 700221, 18 h; outline: as §1
[25] = tested on: Pseudomonas aeruginosa; assay: Antibacterial activity against Pseudomonas aeruginosa isolate 18878B klon 1 after 18 hrs by broth microdilution method; type: functional; details: isolate 18878B klon 1, 18 h; outline: as §1
[26] = Selectivity index, ratio of CC50 for human HepG2 cells in presence of 1% FBS to MIC for Klebsiella pneumoniae isolate M320445; type: toxicity; details: read-out: Selectivity Index
[27] = tested on: Klebsiella pneumoniae; assay: Antibacterial activity against Klebsiella pneumoniae ATCC 13883 after 18 hrs by broth microdilution method; type: functional; details: ATCC 13883, 18 h; outline: as §1
[28] = tested on: Mycobacterium tuberculosis; assay: Antimycobacterial activity against Mycobacterium tuberculosis H37Rv ATCC 25618 after 7 days by resazurin dye based assay; type: functional; details: H37Rv ATCC 25618, 168 h
Outline: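 H37Rv grown at 37 °C in 7H9 with 10% ADC, 0.5% glycerol and 0.02% tyloxapol. Compounds serially diluted in water, 0 to 10 µM, in triplicate. Culture adjusted to OD600 0.001 and incubated 7 days at 37 °C. Resazurin (0.05% w/v) added for 4-24 h and fluorescence read at 590 nm. MIC is the lowest concentration giving complete growth inhibition versus untreated. Rifampicin served as control.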

[29] = Selectivity index, ratio of CC50 for human HepG2 cells in presence of 1% FBS to MIC for Pseudomonas aeruginosa isolate 912; type: toxicity; details: read-out: Selectivity Index; outline: as §2
[30] = Selectivity index, ratio of CC50 for human HepG2 cells in presence of 1% FBS to IC50 for CQ-sensitive GFP-fused Plasmodium falciparum D10; type: toxicity; details: read-out: Ratio IC50
[31] = tested on: Klebsiella pneumoniae; assay: Antibacterial activity against Klebsiella pneumoniae isolate M320445 after 18 hrs by broth microdilution method; type: functional; details: isolate M320445, 18 h; outline: as §1
[32] = Selectivity index, ratio of CC50 for human HepG2 cells in presence of 1% FBS to MIC for Acinetobacter baumannii ATCC 19606 col10; type: toxicity; details: read-out: Selectivity Index
[33] = Selectivity index, ratio of CC50 for human HepG2 cells in presence of 1% FBS to MIC for Mycobacterium tuberculosis H37Rv ATCC 25618; type: toxicity; details: read-out: Selectivity Index
[34] = tested on: Klebsiella pneumoniae; assay: Antibacterial activity against Klebsiella pneumoniae isolate 224-11-C after 18 hrs by broth microdilution method; type: functional; outline: as §1
[35] = Selectivity index, ratio of CC50 for human HepG2 cells in presence of 1% FBS to MIC for Klebsiella pneumoniae isolate 1; type: toxicity; details: read-out: Selectivity Index

Row | Compound | selectivity ratio [1] | MIC [2] [µM] | MIC [3] [µM] | selectivity ratio [4] | selectivity ratio [5] | MIC [6] [µM] | MIC [7] [µM] | MIC [8] [µM] | selectivity ratio [9] | MIC [10] [µM] | MIC [11] [µM] | selectivity ratio [12] | selectivity ratio [13] | selectivity ratio [14] | MIC [15] [µM] | selectivity ratio [16] | selectivity ratio [17] | MIC [18] [µM] | MIC [19] [µM] | MIC [20] [µM] | other results
1 | c1ccc2c(c1)[I+]c1c-2ccc2ccccc12 | 0.17 | 17 | 2.1 | 0.04 | 1.4 | 8.4 | 1.1 | 34 | 0.09 | 34 | 1.1 | 0.09 | 0.09 | 0.69 | 4.2 | 0.17 | 0.69 | 4.2 | 4.2 | 8.4 | MIC [21]: 34 µM; selectivity ratio [22]: 0.34; selectivity ratio [23]: 0.34; MIC [24]: 1.1 µM; MIC [25]: 2.1 µM; selectivity ratio [26]: 0.04; MIC [27]: 8.4 µM; MIC [28]: 0.52 µM; selectivity ratio [29]: 0.34; selectivity ratio [30]: 5.8; MIC [31]: 17 µM; selectivity ratio [32]: 0.69; selectivity ratio [33]: 2.4; MIC [34]: 34 µM; selectivity ratio [35]: 0.02
2 | Fc1ccc2c(c1)[I+]c1ccccc1-2 | 2.6 | 18 | 2.2 | 0.08 | 11 | 8.9 | 2.2 | 18 | 0.16 | 72 | 1.1 | 0.66 | 2.6 | 2.6 | 4.5 | 2.6 | 5.3 | 8.9 | 8.9 | 18 | MIC [21]: 36 µM; selectivity ratio [22]: 11; selectivity ratio [23]: 5.3; MIC [24]: 2.2 µM; MIC [25]: 1.1 µM; selectivity ratio [26]: 0.16; MIC [27]: 36 µM; MIC [28]: 0.29 µM; selectivity ratio [29]: 5.3; selectivity ratio [30]: 105; MIC [31]: 36 µM; selectivity ratio [32]: 2.6; selectivity ratio [33]: 20; MIC [34]: 72 µM; selectivity ratio [35]: 0.08
3 | N#Cc1ccc2c(c1)[I+]c1ccccc1-2 | 0.19 | 71 | 4.4 | 0.05 | 1.5 | 35 | 2.2 | 71 | 0.19 | > 71 | 4.4 | 0.09 | 0.19 | 1.5 | 18 | 0.19 | 0.75 | 8.8 | 8.8 | 71 | MIC [21]: > 71 µM; selectivity ratio [22]: 1.5; selectivity ratio [23]: 0.75; MIC [24]: 2.2 µM; MIC [25]: 4.4 µM; selectivity ratio [26]: 0.09; MIC [27]: 18 µM; MIC [28]: 0.29 µM; selectivity ratio [29]: 0.75; selectivity ratio [30]: 62; MIC [31]: 35 µM; selectivity ratio [32]: 1.5; selectivity ratio [33]: 12; MIC [34]: > 71 µM; selectivity ratio [35]: > 0.05
4 | Clc1ccc2c(c1)[I+]c1ccccc1-2 | 0.51 | 4.3 | 2.2 | 0.26 | < 4.1 | 8.7 | 1.1 | 8.7 | 0.13 | 17 | 0.54 | 0.13 | 0.51 | 1 | 2.2 | 0.51 | 2 | 2.2 | 2.2 | 8.7 | MIC [21]: 17 µM; selectivity ratio [22]: 2; selectivity ratio [23]: 2; MIC [24]: 1.1 µM; MIC [25]: 0.54 µM; selectivity ratio [26]: 0.13; MIC [27]: 8.7 µM; MIC [28]: 0.28 µM; selectivity ratio [29]: 1; selectivity ratio [30]: 15; MIC [31]: 8.7 µM; selectivity ratio [32]: 1; selectivity ratio [33]: 3.9; MIC [34]: 17 µM; selectivity ratio [35]: 0.06
